{
  "source": "ChEMBL document CHEMBL1125735",
  "about": "“trans-hexahydroindolo[4,3-ab]phenanthridines (\"benzergolines\"), the first structural class of potent and selective dopamine D1 receptor agonists lacking a catechol group” (1991)",
  "key": {"Bos taurus": {"species": "Bos taurus", "assay": "Percent of maximal effect of 125 uM Dopamine in the adenylate cyclase assay.", "type": "functional", "how_it_was_run": "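Dopamine-sensitive adenylate cyclase assay run on bovine retina tissue.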"}, "[1]": {"target": "D(2) dopamine receptor (Rattus norvegicus) (UniProt P61169)", "sequence (P61169 whole entry)": "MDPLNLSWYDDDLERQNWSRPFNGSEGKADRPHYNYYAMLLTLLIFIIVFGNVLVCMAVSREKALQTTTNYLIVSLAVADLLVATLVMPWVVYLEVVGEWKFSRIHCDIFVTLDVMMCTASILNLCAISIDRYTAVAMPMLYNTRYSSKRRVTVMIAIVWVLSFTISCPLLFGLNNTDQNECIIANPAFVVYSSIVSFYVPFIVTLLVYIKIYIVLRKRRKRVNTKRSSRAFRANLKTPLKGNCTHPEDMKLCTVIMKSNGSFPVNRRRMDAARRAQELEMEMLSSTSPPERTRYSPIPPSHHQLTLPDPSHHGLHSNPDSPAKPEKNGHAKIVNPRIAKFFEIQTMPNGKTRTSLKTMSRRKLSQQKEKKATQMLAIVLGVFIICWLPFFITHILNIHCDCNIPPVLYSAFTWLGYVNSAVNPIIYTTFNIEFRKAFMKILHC", "assay": "Percent of maximal inhibition by change of S2/S1 versus control at 1 uM for the cetylcholine (ACh) release as a model for Dopamine D2 receptor activation.", "type": "functional", "design": "scale not given: the % may be the effect or the level left", "how_it_was_run": "(§1)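 Electrically evoked acetylcholine release measured in rat striatal slices.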"}, "[2]": {"test_system": "Dopamine D1 receptor (Bos taurus)", "assay": "Compound was evaluated for its potency to Dopamine D1 stimulating effect in the adenylate cyclase assay."}, "[3]": {"target": "D(2) dopamine receptor (Rattus norvegicus) (UniProt P61169)", "assay": "Compound was evaluated for its potency to inhibit electrically evoked acetylcholine (ACh) release as a model for Dopamine D2 receptor activation.", "type": "functional", "how_it_was_run": "as §1"}, "[4]": {"target": "D(2) dopamine receptor (Rattus norvegicus) (UniProt P61169)", "conditions": "1 uM"}, "[5]": {"target": "D(2) dopamine receptor (Rattus norvegicus) (UniProt P61169)", "assay": "Percent of maximal inhibition by change of S2/S1 versus control at 1 uM for the acetylcholine (ACh) release as a model for Dopamine D2 receptor activation.", "type": "functional", "design": "scale not given: the % may be the effect or the level left", "how_it_was_run": "as §1"}},
  "data": [
    {"smiles": "Oc1cc2c(cc1O)C(c1ccccc1)CNCC2", "note": "(stereo not given) [SKF-38393]", "values": [
      {"measurement": "Relative activity", "setting": "Bos taurus", "result": 58, "unit": "%"},
      {"measurement": "Control", "setting": "[1]", "result": 0, "unit": "%"},
      {"measurement": "pD2", "setting": "[2]", "result": 6.6}
    ]},
    {"smiles": "CN1Cc2ccccc2[C@H]2c3cccc4c3C(CN4)C[C@H]21", "note": "(stereo not given in full)", "values": [
      {"measurement": "Relative activity", "setting": "Bos taurus", "result": 0, "unit": "%"},
      {"measurement": "Control", "setting": "[1]", "result": 0, "unit": "%"}
    ]},
    {"smiles": "Oc1ccc([C@@H]2CNCc3ccccc32)cc1O", "values": [
      {"measurement": "Relative activity", "setting": "Bos taurus", "result": 86, "unit": "%"},
      {"measurement": "Control", "setting": "[1]", "result": 0, "unit": "%"},
      {"measurement": "pD2", "setting": "[2]", "result": 6}
    ]},
    {"smiles": "CN1CCc2cccc3c2[C@H]1Cc1ccc(O)c(O)c1-3", "note": "[APOMORPHINE]", "values": [
      {"measurement": "Relative activity", "setting": "Bos taurus", "result": 38, "unit": "%"},
      {"measurement": "pD2", "setting": "[3]", "result": 7.5},
      {"measurement": "Control", "setting": "[4]", "result": 85, "unit": "%"},
      {"measurement": "pD2", "setting": "[2]", "result": 6.2}
    ]},
    {"smiles": "CN1Cc2ccccc2[C@H]2c3cccc4[nH]cc(c34)C[C@H]21", "values": [
      {"measurement": "Relative activity", "setting": "Bos taurus", "result": 57, "unit": "%"},
      {"measurement": "Control", "setting": "[5]", "result": 0, "unit": "%"},
      {"measurement": "pD2", "setting": "[2]", "result": 6.1}
    ]},
    {"smiles": "CN1CCC[C@H]2c3cccc4[nH]cc(c34)C[C@H]21", "values": [
      {"measurement": "Relative activity", "setting": "Bos taurus", "result": 24, "unit": "%"},
      {"measurement": "Control", "setting": "[1]", "result": 30, "unit": "%"},
      {"measurement": "pD2", "setting": "[3]", "result": 7.5},
      {"measurement": "pD2", "setting": "[2]", "result": 5.2}
    ]},
    {"smiles": "c1ccc2c(c1)CN[C@@H]1Cc3c[nH]c4cccc(c34)[C@H]21", "values": [
      {"measurement": "Relative activity", "setting": "Bos taurus", "result": 82, "unit": "%"},
      {"measurement": "Control", "setting": "[5]", "result": 0, "unit": "%"},
      {"measurement": "pD2", "setting": "[2]", "result": 6.3}
    ]},
    {"smiles": "CCCN1Cc2ccccc2[C@H]2c3cccc4[nH]cc(c34)C[C@H]21", "values": [
      {"measurement": "Relative activity", "setting": "Bos taurus", "result": 55, "unit": "%"},
      {"measurement": "Control", "setting": "[5]", "result": 0, "unit": "%"},
      {"measurement": "pD2", "setting": "[2]", "result": 5.7}
    ]},
    {"smiles": "CCCCN1Cc2ccccc2[C@H]2c3cccc4[nH]cc(c34)C[C@H]21", "values": [
      {"measurement": "Relative activity", "setting": "Bos taurus", "result": 0, "unit": "%"},
      {"measurement": "Control", "setting": "[1]", "result": 0, "unit": "%"}
    ]},
    {"smiles": "CCN1Cc2ccccc2[C@H]2c3cccc4[nH]cc(c34)C[C@H]21", "values": [
      {"measurement": "Relative activity", "setting": "Bos taurus", "result": 72, "unit": "%"},
      {"measurement": "Control", "setting": "[5]", "result": 0, "unit": "%"},
      {"measurement": "pD2", "setting": "[2]", "result": 6}
    ]}
  ]
}
